# From ChEMBL document CHEMBL1158424, “Design, synthesis and biological investigation of certain pyrazole-3-carboxylic acid derivatives as novel carriers for nitric oxide” (Bioorg Med Chem, 2009)
# Active and inactive are the calls of the source. No cut-off for these calls is given here.
# System: Pseudomonas aeruginosa
# Assay: Antibacterial activity against Pseudomonas aeruginosa after 24 hrs by agar cup diffusion method
# Type: functional
# Conditions: not given
# Method in brief: (§1)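 Nutrient agar seeded with culture, poured 3–4 mm; six 10 mm cups per plate, one as DMF solvent control. Compounds dissolved in DMF (stock 1 mg/mL), two-fold serial dilutions 32–512 µg/mL, 0.1 mL per cup. Incubation 24 h at 37 °C; inhibition zone diameter read in mm. MIC taken as intercept of log concentration versus zone diameter plot; ciprofloxacin reference.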
row,MIC,Compound
1,4.3 µg/mL,Cc1ccc(NC(=O)c2nn(-c3ccccc3)c(-c3ccccc3)c2C(=O)c2ccccc2)cc1
2,7.99 µg/mL,Cc1ccc(NC(=O)c2nn(-c3ccccc3)c(-c3ccccc3)c2/C(=N/O)c2ccccc2)cc1

# Continued, molecule first:
row,Compound,MIC
1,O=C(O)c1ccc(NC(=O)c2nn(-c3ccccc3)c(-c3ccccc3)c2C(=O)c2ccccc2)cc1,25.3 µg/mL
2,O=C(OCCBr)c1nn(-c2ccccc2)c(-c2ccccc2)c1C(=O)c1ccccc1,6.04 µg/mL
3,CC(=O)c1ccc(NC(=O)c2nn(-c3ccccc3)c(-c3ccccc3)c2C(=O)c2ccccc2)cc1,32.4 µg/mL

# System: not listed separately
# Assay: Nitric oxide release in phosphate buffer at pH 7.4 after 1 hr by Griess diazotization reaction method in presence of L-cysteine
# Design: concentration or dose not given beside the values
# Conditions: not given
# Method in brief: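 Incubation in pH 7.4 phosphate buffer with L-cysteine for 1 h at 37 °C. Then 1 mL of mixture treated with Griess reagent (sulfanilamide, N-naphthylethylenediamine, phosphoric acid); absorbance read at 540 nm after 25 min. Nitrite quantified against sodium nitrite standard curve; % release = found/theoretical NO × 100.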
row,Compound,Activity
1,Cc1ccc(NC(=O)c2nn(-c3ccccc3)c(-c3ccccc3)c2/C(=N/O)c2ccccc2)cc1,10.1%

# System: Escherichia coli
# Assay: Antibacterial activity against Escherichia coli C-600 after 24 hrs by agar cup diffusion method
# Type: functional
# Conditions: C-600, 24 h
# Method in brief: as §1
row,MIC,Compound
1,16.1 µg/mL,Cc1ccc(NC(=O)c2nn(-c3ccccc3)c(-c3ccccc3)c2C(=O)c2ccccc2)cc1
2,28.6 µg/mL,Cc1ccc(NC(=O)c2nn(-c3ccccc3)c(-c3ccccc3)c2/C(=N/O)c2ccccc2)cc1

# Second part, the molecule before the results:
row,Compound,MIC
1,O=C(O)c1ccc(NC(=O)c2nn(-c3ccccc3)c(-c3ccccc3)c2C(=O)c2ccccc2)cc1,30.9 µg/mL
2,O=C(OCCBr)c1nn(-c2ccccc2)c(-c2ccccc2)c1C(=O)c1ccccc1,24 µg/mL
3,CC(=O)c1ccc(NC(=O)c2nn(-c3ccccc3)c(-c3ccccc3)c2C(=O)c2ccccc2)cc1,39.9 µg/mL

# System: Bacillus subtilis
# Assay: Antibacterial activity against Bacillus subtilis after 24 hrs by agar cup diffusion method
# Type: functional
# Conditions: not given
# Method in brief: as §1
row,MIC,Compound
1,33.8 µg/mL,Cc1ccc(NC(=O)c2nn(-c3ccccc3)c(-c3ccccc3)c2C(=O)c2ccccc2)cc1
2,2.87 µg/mL,Cc1ccc(NC(=O)c2nn(-c3ccccc3)c(-c3ccccc3)c2/C(=N/O)c2ccccc2)cc1

# Second part, the molecule before the results:
row,Compound,MIC
1,O=C(O)c1ccc(NC(=O)c2nn(-c3ccccc3)c(-c3ccccc3)c2C(=O)c2ccccc2)cc1,34.8 µg/mL
2,O=C(OCCBr)c1nn(-c2ccccc2)c(-c2ccccc2)c1C(=O)c1ccccc1,47.5 µg/mL
3,CC(=O)c1ccc(NC(=O)c2nn(-c3ccccc3)c(-c3ccccc3)c2C(=O)c2ccccc2)cc1,1.75 µg/mL

# System: Staphylococcus aureus
# Assay: Antibacterial activity against Staphylococcus aureus NCTC 6571 after 24 hrs by agar cup diffusion method
# Type: functional
# Conditions: not given
# Method in brief: as §1
row,MIC,Compound
1,inactive,Cc1ccc(NC(=O)c2nn(-c3ccccc3)c(-c3ccccc3)c2C(=O)c2ccccc2)cc1
2,inactive,Cc1ccc(NC(=O)c2nn(-c3ccccc3)c(-c3ccccc3)c2/C(=N/O)c2ccccc2)cc1

# The next lines start with the molecule.
row,Compound,MIC
1,O=C(OCCBr)c1nn(-c2ccccc2)c(-c2ccccc2)c1C(=O)c1ccccc1,inactive
2,CC(=O)c1ccc(NC(=O)c2nn(-c3ccccc3)c(-c3ccccc3)c2C(=O)c2ccccc2)cc1,inactive

# Same assay, conditions: NCTC 6571, 24 h
row,MIC,Compound
1,64 µg/mL,O=C(O)c1ccc(NC(=O)c2nn(-c3ccccc3)c(-c3ccccc3)c2C(=O)c2ccccc2)cc1

# System: Rattus norvegicus
# Assay: Antiinflammatory activity in albino rat assessed as inhibition of carrageenan-induced paw edema at 100 mg/kg, po administered 30 mins prior to carrageenan challenge measured after 1 hr
# Type: functional
# Conditions: not given
# Method in brief: (§2)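 Male albino rats, 140–150 g, groups of 5, acclimatized 3 days, water only on the last day. Oral dosing in carboxymethylcellulose vehicle 30 min before subplantar 1% carrageenan (0.1 mL) into one hind paw; contralateral paw given saline. Paw thickness by digital plethysmometer at 0–5 h. Percent inhibition from difference between paws, treated versus vehicle control; indomethacin reference; mean ± SEM.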
row,Compound,inhibition in vivo at 100 mg/kg
1,Cc1ccc(NC(=O)c2nn(-c3ccccc3)c(-c3ccccc3)c2C(=O)c2ccccc2)cc1,42.5%
2,Cc1ccc(NC(=O)c2nn(-c3ccccc3)c(-c3ccccc3)c2/C(=N/O)c2ccccc2)cc1,12.7%
3,O=C(O)c1ccc(NC(=O)c2nn(-c3ccccc3)c(-c3ccccc3)c2C(=O)c2ccccc2)cc1,23.6%
4,O=C(OCCBr)c1nn(-c2ccccc2)c(-c2ccccc2)c1C(=O)c1ccccc1,25.4%
5,CC(=O)c1ccc(NC(=O)c2nn(-c3ccccc3)c(-c3ccccc3)c2C(=O)c2ccccc2)cc1,29.1%

# System: Rattus norvegicus
# Assay: Antiinflammatory activity in albino rat assessed as inhibition of carrageenan-induced paw edema at 100 mg/kg, po administered 30 mins prior to carrageenan challenge measured after 2 hrs
# Type: functional
# Conditions: not given
# Method in brief: as §2
row,Compound,inhibition in vivo at 100 mg/kg
1,Cc1ccc(NC(=O)c2nn(-c3ccccc3)c(-c3ccccc3)c2C(=O)c2ccccc2)cc1,29.1%
2,Cc1ccc(NC(=O)c2nn(-c3ccccc3)c(-c3ccccc3)c2/C(=N/O)c2ccccc2)cc1,20%
3,O=C(O)c1ccc(NC(=O)c2nn(-c3ccccc3)c(-c3ccccc3)c2C(=O)c2ccccc2)cc1,25%
4,O=C(OCCBr)c1nn(-c2ccccc2)c(-c2ccccc2)c1C(=O)c1ccccc1,28.4%
5,CC(=O)c1ccc(NC(=O)c2nn(-c3ccccc3)c(-c3ccccc3)c2C(=O)c2ccccc2)cc1,45.5%

# System: Rattus norvegicus
# Assay: Antiinflammatory activity in albino rat assessed as inhibition of carrageenan-induced paw edema at 100 mg/kg, po administered 30 mins prior to carrageenan challenge measured after 3 hrs
# Type: functional
# Conditions: not given
# Method in brief: as §2
row,Compound,inhibition in vivo at 100 mg/kg
1,Cc1ccc(NC(=O)c2nn(-c3ccccc3)c(-c3ccccc3)c2C(=O)c2ccccc2)cc1,28.3%
2,Cc1ccc(NC(=O)c2nn(-c3ccccc3)c(-c3ccccc3)c2/C(=N/O)c2ccccc2)cc1,36.5%
3,O=C(O)c1ccc(NC(=O)c2nn(-c3ccccc3)c(-c3ccccc3)c2C(=O)c2ccccc2)cc1,27%
4,O=C(OCCBr)c1nn(-c2ccccc2)c(-c2ccccc2)c1C(=O)c1ccccc1,30.2%
5,CC(=O)c1ccc(NC(=O)c2nn(-c3ccccc3)c(-c3ccccc3)c2C(=O)c2ccccc2)cc1,45%

# System: Rattus norvegicus
# Assay: Antiinflammatory activity in albino rat assessed as inhibition of carrageenan-induced paw edema at 100 mg/kg, po administered 30 mins prior to carrageenan challenge measured after 4 hrs
# Type: functional
# Conditions: not given
# Method in brief: as §2
row,Compound,inhibition in vivo at 100 mg/kg
1,Cc1ccc(NC(=O)c2nn(-c3ccccc3)c(-c3ccccc3)c2C(=O)c2ccccc2)cc1,30.2%
2,Cc1ccc(NC(=O)c2nn(-c3ccccc3)c(-c3ccccc3)c2/C(=N/O)c2ccccc2)cc1,45.6%
3,O=C(O)c1ccc(NC(=O)c2nn(-c3ccccc3)c(-c3ccccc3)c2C(=O)c2ccccc2)cc1,41.2%
4,O=C(OCCBr)c1nn(-c2ccccc2)c(-c2ccccc2)c1C(=O)c1ccccc1,41.2%
5,CC(=O)c1ccc(NC(=O)c2nn(-c3ccccc3)c(-c3ccccc3)c2C(=O)c2ccccc2)cc1,47.6%

# System: Rattus norvegicus
# Assay: Antiinflammatory activity in albino rat assessed as inhibition of carrageenan-induced paw edema at 100 mg/kg, po administered 30 mins prior to carrageenan challenge measured after 5 hrs
# Type: functional
# Conditions: not given
# Method in brief: as §2
row,Compound,inhibition in vivo at 100 mg/kg
1,Cc1ccc(NC(=O)c2nn(-c3ccccc3)c(-c3ccccc3)c2C(=O)c2ccccc2)cc1,51.2%
2,Cc1ccc(NC(=O)c2nn(-c3ccccc3)c(-c3ccccc3)c2/C(=N/O)c2ccccc2)cc1,82.6%
3,O=C(O)c1ccc(NC(=O)c2nn(-c3ccccc3)c(-c3ccccc3)c2C(=O)c2ccccc2)cc1,46.4%
4,O=C(OCCBr)c1nn(-c2ccccc2)c(-c2ccccc2)c1C(=O)c1ccccc1,52.2%
5,CC(=O)c1ccc(NC(=O)c2nn(-c3ccccc3)c(-c3ccccc3)c2C(=O)c2ccccc2)cc1,61.8%

# System: Rattus norvegicus
# Assay: Gastrointestinal toxicity in albino rat assessed as ulcer index at 100 mg/kg, po
# Type: organism-based
# Design: dose 100 mg/kg, route oral
# Conditions: in vivo
# Method in brief: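 Rats from the paw edema study killed by ether overdose; stomachs removed, opened and examined for visible lesions. Each lesion scored 0–5 by length (0 none, 1 petechiae, 2 <1 mm, 3 1–2 mm, 4 2–4 mm, 5 >4 mm erosions). Scores summed per rat; group ulcer index is the mean lesion score.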
row,Compound,UI
1,Cc1ccc(NC(=O)c2nn(-c3ccccc3)c(-c3ccccc3)c2C(=O)c2ccccc2)cc1,4
2,Cc1ccc(NC(=O)c2nn(-c3ccccc3)c(-c3ccccc3)c2/C(=N/O)c2ccccc2)cc1,3
3,O=C(O)c1ccc(NC(=O)c2nn(-c3ccccc3)c(-c3ccccc3)c2C(=O)c2ccccc2)cc1,17
4,O=C(OCCBr)c1nn(-c2ccccc2)c(-c2ccccc2)c1C(=O)c1ccccc1,11
5,CC(=O)c1ccc(NC(=O)c2nn(-c3ccccc3)c(-c3ccccc3)c2C(=O)c2ccccc2)cc1,11
